Reference: PubChem BioAssay
Records with an inconclusive call do not appear. Active and inactive are the calls of the source.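 How the source made its calls, unless noted: active means RAM network inhibition above 8.4% in each of two replicates, 3 SD over the compound average; inconclusive means above 8.4% inhibition in only one replicate; inactive means 8.4% inhibition or less in each replicate.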

Experiments:
[1] = OD615 S. cerevisiae growth inhibition, permissive medium, pilot counter-assay, permissive growth control for S. cerevisiae lifespan shortening project (AID 705;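 active means growth inhibition above 25% in both replicates, a cutoff set 3 SD above the mean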); settings: OD615, 24 h, at 10 µM, active compounds read high
Summary of the method: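 System: S. cerevisiae with engineered DeaD lifespan system. Medium: SC raffinose/galactose permissive medium. Doses: single compound dose of 10 µM, 0.25% DMSO final. Schedule: 24 h exposure, 30 °C. Measured by: OD615 turbidity read. Read-out: growth inhibition.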

[2] = Restrictive medium S. cerevisiae growth inhibition, OD615, pilot screen of yeast lifespan reduction project, restrictive growth control (AID 706;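 active means growth inhibition above a set limit, 3 SD over mean compound inhibition, in both replicates, cut at about 43% in these data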;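 further: modified DeaD lifespan yeast strain shifted to restrictive glucose medium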); settings: OD615, 48 h, at 10 µM, active compounds read high
Summary of the method: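 Assay system – genetically modified Saccharomyces cerevisiae, DeaD replicative lifespan assay strain · Medium – CSMM-D glucose medium · Doses – 10 µM compound, 0.25% DMSO · Times – 4 h pre-incubation, 48 h exposure at 30 °C · Signal – optical density at 615 nm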

[3] = viability gain of MRP-1-high H69AR cells under doxorubicin, pilot screen, MRP-1 activator project, CellTiter-Glo, duplicate (AID 807;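 active means viability increase at or above a cutoff of the median across tested compounds plus 3 SD, cut at about 8.5% in these data, passing the limit was not always enough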;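 further: compound pretreatment 18-22 h then 72 h combined with doxorubicin; 0% = doxorubicin alone and 100% = vehicle without doxorubicin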); settings: H69AR viability with doxorubicin, CellTiter-Glo luminescence; at 10 µM; active compounds read high
[4] = growth suppression of beta-catenin knockout HCT116, pilot screen, human colon tumor cells (AID 823;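 active means cell viability at or below a set limit in both duplicate runs, the limit being the all-compound median minus 4 SD, cut at about 23% in these data, passing the limit was not always enough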;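 further: 0% = wells killed by 20 µM Hyamine and 100% = untreated DMSO cell wells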); settings: CellTiter-Glo, 60 h, at 10 µM, active compounds read low
[5] = growth suppression of PTEN-deleted HCT116, pilot screen, cell-based, HCT116 clonal line, CellTiter-Glo (AID 824;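 active means viability at or below 27.92% in each of two runs, the all-compound median minus 4 SD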;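 further: 0% = 20 µM Hyamine control and 100% = vehicle cell control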); settings: 60 h, at 10 µM, active compounds read low
[6] = inhibitors of the yeast RAM network, pilot screen, dse1pr::URA3 reporter, 5-FOA selection (AID 869;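 active means inhibition over a set limit, the all-compound mean plus 3 SD, in both replicate runs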;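 further: 0% = DMSO wells with no growth and 100% = 10 µM 1-NA-PP1 with full growth; RAM network block rescues cells from 5-FOA so hits raise OD615 growth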); settings: S. cerevisiae dse1pr::URA3 5-FOA growth, OD615, 2 d; at 10 µM; active compounds read high; strain carries analog-sensitive mutant Cbk1 kinase
[7] = RAM signaling pathway blockade in yeast – S. cerevisiae, Pdr1DBD-CYC8 efflux-inhibited sensitized strain, primary screen (AID 1298);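 further: 0% = DMSO untreated cells without growth and 100% = 10 µM 1-NA-PP1 full growth; higher means more yeast growth rescued from 5-FOA killing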; settings: S. cerevisiae cbk1-as DSE1-URA3 strain, 5-FOA growth OD615, 2 d; at 50 µM; active compounds read high

Structure (SMILES)	growth inhibition [1]	growth inhibition [2]	viability increase [3]	viability [4]	viability [5]	inhibition [6]	RAM network inhibition [7]
CCN(CC)S(=O)(=O)c1ccc(C(=O)OCC(=O)N2CCN(C(=O)c3ccco3)CC2)cc1	-8.4% (inactive)	-3.91% (inactive)	0.34% (inactive)	89.7% (inactive)	93.6% (inactive)	1.86% (inactive)	1.24% (inactive)
C=CCNC(=O)C1CC(=O)N(c2ccc(C)cc2)C1 (stereo unspecified)	-10.6% (inactive)	-4.72% (inactive)	-3.08% (inactive)	93.9% (inactive)	86.1% (inactive)	0.995% (inactive)	4.77% (inactive)
Cc1noc(C(=O)Nc2c(C)n(C)n(-c3ccccc3)c2=O)c1Cl	-13.3% (inactive)	-16.6% (inactive)	-2.04% (inactive)	95% (inactive)	98.7% (inactive)	1.79% (inactive)	0.38% (inactive)
O=C(c1c(F)cccc1F)N1CCN(c2cccc(C(F)(F)F)c2)CC1	-7.33% (inactive)	-6.87% (inactive)	2.86% (inactive)	83.8% (inactive)	82.1% (inactive)	0.955% (inactive)	4.98% (inactive)
CCCn1cc(S(=O)(=O)CC(=O)NC2CCCCC2)c2ccccc21	-1.69% (inactive)	-0.78% (inactive)	-0.07% (inactive)	93.2% (inactive)	101% (inactive)	1.39% (inactive)	2.24% (inactive)
CCOC(=O)N1CCN(C(=O)CS(=O)Cc2nc(-c3cccc(C)c3)oc2C)CC1 (stereo unspecified)	-10.5% (inactive)	-16.8% (inactive)	-1.34% (inactive)	104% (inactive)	100% (inactive)	1.69% (inactive)	1.11% (inactive)
COc1ccc(-c2noc(Cc3ccccc3OC)n2)cc1	-15.1% (inactive)	-10.5% (inactive)	1.93% (inactive)	94% (inactive)	83.7% (inactive)	1.83% (inactive)	1.94% (inactive)
O=C(Nc1ccc(F)cc1F)N1CCN(C/C=C/c2ccccc2)CC1	-1.48% (inactive)	2.67% (inactive)	0.1% (inactive)	86.7% (inactive)	89% (inactive)	2.04% (inactive)	0.95% (inactive)
Cc1cc(SCC(=O)OCC(=O)N2CCN(C(=O)c3ccco3)CC2)c(C)cc1Br	-2.27% (inactive)	4.81% (inactive)	-2.19% (inactive)	91.4% (inactive)	98.2% (inactive)	0.31% (inactive)	0.4% (inactive)
COc1ccc(CNC(=O)c2cc3c(C)nc4ccccc4c3o2)c(OC)c1	-10.6% (inactive)	-12.2% (inactive)	-0.17% (inactive)	74% (inactive)	75.2% (inactive)	1.66% (inactive)	6.46% (inactive)
Cn1c(=O)oc2cc(S(=O)(=O)N3CCCc4ccccc43)ccc21	-5.55% (inactive)	-1.98% (inactive)	-5.94% (inactive)	18.1% (active)	23.5% (active)	1.96% (inactive)	3.9% (inactive)
Cc1cccc(N2CCN(S(C)(=O)=O)CC2)c1C	-14.5% (inactive)	-14.1% (inactive)	-0.12% (inactive)	108% (inactive)	95.3% (inactive)	0.76% (inactive)	5.4% (inactive)
CC1CCN(CC(O)COc2cccc(F)c2)CC1 (stereo unspecified)	-14.2% (inactive)	-6.4% (inactive)	-0.94% (inactive)	96.7% (inactive)	92.2% (inactive)	-0.65% (inactive)	0.62% (inactive)
Cc1ccc(-c2nc(C3CCCN(S(=O)(=O)c4ccc(C)cc4)C3)no2)cc1 (stereo unspecified)	-10.8% (inactive)	9.18% (inactive)	5.21% (inactive)	85.2% (inactive)	84.3% (inactive)	1.08% (inactive)	-1.57% (inactive)
C=CCOC(=O)C1=C(C)NC(C)=C(C(=O)OCC=C)C1c1ccc(O)cc1	-6.92% (inactive)	-8.46% (inactive)	-4.51% (inactive)	78.1% (inactive)	71% (inactive)	0.035% (inactive)	2.05% (inactive)
CCCN(CCC)S(=O)(=O)c1cc(Br)cc2c1N(C(=O)CC)CC2	-8.33% (inactive)	-21.3% (inactive)	-4.77% (inactive)	65.9% (inactive)	69.7% (inactive)	0.885% (inactive)	4.71% (inactive)
O=C(NC1CCCCC1)N1CCC(n2c(=O)[nH]c3ccccc32)CC1	-8.88% (inactive)	-10.8% (inactive)	1.07% (inactive)	91.1% (inactive)	89.6% (inactive)	2.25% (inactive)	5.7% (inactive)

Structure (SMILES)	growth inhibition [1]	growth inhibition [2]	viability increase [3]	viability [4]	viability [5]	inhibition [6]	RAM network inhibition [7]
COc1cccc(-c2nn(C)c3sc(C(=O)NCc4ccc5c(c4)OCO5)cc23)c1	2.61% (inactive)	9.31% (inactive)	-2.08% (inactive)	92.6% (inactive)	82.7% (inactive)	4.3% (inactive)	12.7% (inactive)
CC(=O)N1CCC(Nc2ccc(C)cc2)CC1	-15.6% (inactive)	-9.18% (inactive)	0.99% (inactive)	101% (inactive)	97.3% (inactive)	-0.41% (inactive)	1.48% (inactive)
CN1CCN(Cc2ccc(OCc3ccccc3)cc2)CC1	-3.27% (inactive)	-1.79% (inactive)	-2.45% (inactive)	88.1% (inactive)	91.4% (inactive)	-0.965% (inactive)	-0.47% (inactive)
CC(=O)Nc1nonc1-c1nc2ccccc2n1N(C(C)=O)C(C)=O	3.74% (inactive)	8.55% (inactive)	-2.77% (inactive)	93.2% (inactive)	93.5% (inactive)	2.67% (inactive)	3.63% (inactive)
O=C(O)c1cccc(NS(=O)(=O)c2cccc3cccnc23)c1	-3.04% (inactive)	-3.79% (inactive)	0.96% (inactive)	103% (inactive)	99.8% (inactive)	0.655% (inactive)	4.37% (inactive)
CC(C)N1C(=O)CCC1C(=O)NCCc1ccc(Cl)cc1 (stereo unspecified)	-1.75% (inactive)	3.14% (inactive)	0.32% (inactive)	100% (inactive)	97.3% (inactive)	0.29% (inactive)	-0.47% (inactive)
CCOC(=O)Cn1c(CN2CCOCC2)nc2c1c(=O)n(C)c(=O)n2C	-1.92% (inactive)	-5.31% (inactive)	1.26% (inactive)	107% (inactive)	103% (inactive)	1.72% (inactive)	2.19% (inactive)
CCN=C(NCC)SC1CC(=O)N(c2cccc(OC)c2)C1=O (stereo unspecified)	5.98% (inactive)	1.56% (inactive)	-1.43% (inactive)	101% (inactive)	94.6% (inactive)	0.04% (inactive)	7.47% (inactive)
COC1CCCCC1NS(=O)(=O)c1ccc(Cl)cc1 (stereo unspecified)	1.43% (inactive)	2.45% (inactive)	-1.67% (inactive)	93.3% (inactive)	99.6% (inactive)	-0.11% (inactive)	-1.18% (inactive)
COc1ccc(C2CC(c3ccc(Cl)cc3)n3nc(N)nc3N2)cc1 (stereo unspecified)	-5.72% (inactive)	10.7% (inactive)	2.46% (inactive)	100% (inactive)	95.1% (inactive)	3.23% (inactive)	4.44% (inactive)
COc1ccc(C2=NOC(C(=O)Nc3cc(C)nn3-c3ccccc3)C2)cc1OC (stereo unspecified)	-14.9% (inactive)	-31.2% (inactive)	-0.06% (inactive)	103% (inactive)	97.1% (inactive)	1.11% (inactive)	1.36% (inactive)
CCN1CCN(CC(=O)Nc2ccc3c(c2)OCCO3)C(=O)C1=O	2.63% (inactive)	10.1% (inactive)	1.13% (inactive)	105% (inactive)	103% (inactive)	0.675% (inactive)	2.49% (inactive)
CSc1nnc(Cn2c(=O)sc3ccccc32)n1CCc1ccccc1	3.19% (inactive)	9.71% (inactive)	-1.75% (inactive)	92.2% (inactive)	83.3% (inactive)	2.35% (inactive)	6.93% (inactive)
CCN(CCNC(=O)C1CCN(c2nnc(-n3cccc3)s2)CC1)c1ccccc1	-4.1% (inactive)	-6.63% (inactive)	-3.79% (inactive)	90.6% (inactive)	92.7% (inactive)	0.38% (inactive)	8.71% (inactive)
CCOCCCNC(=O)C(NC(=O)C1CCC(=O)N1)c1ccc(C)cc1 (stereo unspecified)	-2.92% (inactive)	-1.24% (inactive)	-0.58% (inactive)	109% (inactive)	98.8% (inactive)	1.03% (inactive)	5.24% (inactive)
CCCC1(C(=O)O)NC(c2ccccc2O)C2C(=O)N(Cc3ccccc3)C(=O)C21 (stereo unspecified)	7.11% (inactive)	6.84% (inactive)	-1.02% (inactive)	97.5% (inactive)	90.8% (inactive)	0.45% (inactive)	0.88% (inactive)
